# An excerpt weighted towards active compounds, which were near 1.2% of everything screened.
# CaV13 ICDI inh: Disruptors of the CACNA1D IQ motif to Ca2+-dependent inactivation inhibitor domain association, primary screening, Förster resonance energy transfer in intact living …; HEK cells, CFP/YFP FRET ICDI-IQ, plate reader, 10 min; percent FRET-ratio fall versus neutral wells; inhibition, % at 12.3 µM; actives 0.098% (n = 340,000);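 active = mean replicate inhibition of at least 30% and at least 1% of replicates passing that level; inconclusive = only one of the two criteria is met; inactive = neither criterion is met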;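 also: 0% = median of the neutral control wells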
# SR-BI HDL uptake: mouse SR-BI HDL lipid transfer inhibition. Q61009. ldlA[mSR-BI] CHO cells, DiI-HDL uptake fluorescence, 3 h. inhibition, % at 12.5 µM. actives 0.96% (n = 320,000). AID 488896;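 active = mean replicate inhibition of at least 70% and a set share of replicates each scoring 70 or more; inconclusive = meets just one of the two criteria; inactive = fails both criteria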;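 also: 0% = median of neutral control wells and 100% = median of positive control wells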
# Target sequence (Q61009 whole entry, looked up): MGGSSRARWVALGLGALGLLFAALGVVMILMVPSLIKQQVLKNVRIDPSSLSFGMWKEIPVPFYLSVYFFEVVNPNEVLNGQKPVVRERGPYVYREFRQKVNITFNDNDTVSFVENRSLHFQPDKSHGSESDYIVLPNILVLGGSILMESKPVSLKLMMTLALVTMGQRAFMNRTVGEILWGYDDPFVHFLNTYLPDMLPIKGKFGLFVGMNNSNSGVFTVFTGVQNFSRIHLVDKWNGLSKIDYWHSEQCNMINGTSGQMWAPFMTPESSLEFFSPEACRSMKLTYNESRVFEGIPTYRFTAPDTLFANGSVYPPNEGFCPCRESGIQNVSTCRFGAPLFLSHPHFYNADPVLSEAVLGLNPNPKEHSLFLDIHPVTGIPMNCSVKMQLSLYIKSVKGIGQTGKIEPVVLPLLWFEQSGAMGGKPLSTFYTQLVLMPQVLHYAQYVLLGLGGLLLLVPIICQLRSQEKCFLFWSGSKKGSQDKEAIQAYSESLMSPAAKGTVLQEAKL
# Efflux pump mplx: blocks antifungal efflux pumps in multiplex yeast assay | S. cerevisiae Candida pump triplex, Nile Red efflux | inhibition, % at 10 µM | actives 0.44% (n = 330,000);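 active = plate passing quality check with inhibition over a set limit, or well fluorescence over plate mean plus 4 SD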;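 also: Nile Red retained in pooled yeast measured as flow cytometry median fluorescence; 0% = buffer negative control and 100% = Enniatin B positive control; higher means more Nile Red kept so more efflux inhibition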
# FN deposition inh: fibronectin deposition inhibition | AH1F fibroblasts, Alexa488-fibronectin deposition fluorescence, overnight | inhibition, % at 12.6 µM | actives 0.086% (n = 350,000) | AID 743247;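 active = mean inhibition across replicates of 30% or more, regardless of how many single replicates reach that level; inconclusive = mean under 30% yet at least half of replicates reach 30%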;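 also: positive control wells lacked labelled fibronectin entirely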
#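 Material: AH1F fibroblast monolayer depositing Alexa488-labelled fibronectin into matrix / Amount: 10000 AH1F cells per well / Signal: fluorescence 485/525 nm / Medium: DMEM, 2% serum / Compound: single dose, pinned / Incubation: 1 h cell adhesion before compound, then overnight fibronectin incubation / Reagent: Alexa488-FN, 24 nM final / Read-out: inhibition of fibronectin deposition signal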
# SR-BI DiI-HDL act: enhances SR-BI lipid uptake from DiI-HDL. CHO ldlA[mSR-BI] cells, DiI-HDL uptake fluorescence, 3 h; 100 = double the neutral-control signal. activation, % at 12.5 µM. actives 0.096% (n = 320,000). AID 504775;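 active = mean replicate activation of at least 60% and every replicate at or above 60%; inconclusive = mean or all-replicate condition met, but not both; inactive = mean below 60% and not all replicates reaching 60%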;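 also: 0% = median plate neutral-control signal and 100% = twice that signal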
#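 Material – SR-BI-overexpressing, LDLR-lacking CHO cells · Medium – BSA-supplemented, HEPES-buffered Ham's F12, pH 7.4 · Doses – single concentration · Times – compound with DiI-HDL co-incubation, 3 h at 37 °C · Measured by – bottom-read fluorescence, 550/595 nm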
# Cmpd fluor yeast: flagged as fluorescent in efflux inhibitor counter-screen | S. cerevisiae AD/pABC3, compound fluorescence, flow cytometry | shares compounds with Efflux pump mplx | actives 4% (n = 1,700) | fluorescence ratio to DMSO, % at 10 µM;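 active = fluorescence ratio to DMSO above its plate's cutoff, the plate mean ratio plus 5 SD, cut at about 210% in these data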;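 also: unstained yeast with no Nile Red so the signal is compound autofluorescence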
# Mdr1 pump inh: Candida Mdr1 efflux pump inhibition; shares compounds with Efflux pump mplx; S. cerevisiae AD/CaMDR1, Nile Red efflux, flow cytometry; inhibition, % at 10 µM; actives 1% (n = 1,700); AID 588518; in the data active = inhibition above about 26%;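 also: 0% = DMSO vehicle and 100% = reference inhibitor; higher means more Nile Red retained so more efflux inhibition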
# CaCdr2 efflux inh: inhibitors of Candida albicans Cdr2 efflux pump | shares compounds with Efflux pump mplx | S. cerevisiae AD/CaCDR2, Nile Red retention, flow cytometry | Nile Red retention ratio vs DMSO, % at 10 µM | actives 4% (n = 1,700); in the data active = Nile Red retention ratio vs DMSO above about 190%;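 also: higher ratio means more blocking of Cdr2 efflux of the dye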
# CaCdr1 efflux inh: inhibitors of Candida albicans Cdr1 efflux pump; shares compounds with Efflux pump mplx; S. cerevisiae AD/CaCDR1, Nile Red efflux, flow cytometry; inhibition, % at 10 µM; actives 1% (n = 1,700);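 active = inhibition above the screen-wide mean plus twice its standard deviation, cut at about 32% in these data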
# * hit, by the source's call; ? = inconclusive; . = not tested or not shown; + = active, no number.
SMILES,CaV13 ICDI inh,SR-BI HDL uptake,Efflux pump mplx,FN deposition inh,SR-BI DiI-HDL act,Cmpd fluor yeast,Mdr1 pump inh,CaCdr2 efflux inh,CaCdr1 efflux inh
COc1ccc(N)cc1C#N,9,-20,0.7*,-4,20,100,0,108,0
O=C(Nc1cccc(NC(=O)c2c(F)cccc2F)n1)c1c(F)cccc1F,-7,61,0,-1,-61,.,.,.,.
Cn1cc(/C=C/c2cc[n+](C)cc2)c2cc(Cl)ccc21,-27,-1,5.9*,-133,1,735*,3,99,2
Cc1ccc(-n2c(Cc3cccs3)nnc2SCC(=O)Nc2ccc(S(N)(=O)=O)cc2)cc1,-4,25,0,0,-25,.,.,.,.
O=C(C1CCC1)N1CCc2cc(S(=O)(=O)NCc3ccccn3)ccc21,.,11,0.7*,.,-11,109,0,102,0
Cn1c(-c2ccccc2O)cc2ccccc21,-4,-10,0.2*,.,10,100,0,103,0
O=[N+]([O-])c1ccc(NN=CCCc2ccccc2)nc1,-9,-4,.,4,4,.,.,.,.
O=C(CCSc1ccccc1)Nc1ccccc1C(=O)N1CCCC1,-4,-13,9.6*,-3,13,100,0,102,0
Cc1cc2c([nH]c3ccccc32)c2c1OC(C)(C)C=C2,.,66,1.5*,.,-66,96,0,104,0
O=C(CN1C(=O)CCSc2ccccc21)Nc1ccc2c(c1)OCO2,-8,-22,0,.,22,95,0,107,0
COC(=O)c1nn(-c2ccccc2)c(=O)cc1Sc1ccc(Cl)cc1,-5,-5,0.6*,-4,5,108,0,108,0
O=c1[nH]c(C2CCN(S(=O)(=O)c3ccc4c(c3)OCCO4)CC2)nc2c1nnn2Cc1c(F)cccc1Cl,-4,.,0,14,.,.,.,.,.
O=S(=O)(Nc1cc(Sc2ncn[nH]2)c(O)c2ccccc12)c1ccccc1,6,39,.,21,-39,100,0,96,0
CC(C)[C@H]1CC=CC[C@@H](C)Oc2ccccc2C(=O)N(C)[C@H](C(C)C)C(=O)N1 (mixture of isomers),.,.,.,9,.,.,.,.,.
CC1=C(C)CC(C(=O)Nc2cccc([N+](=O)[O-])c2)C(C(=O)O)C1 (configuration not stated),-6,-27,35*,0,27,98,0,91,0
O=C(NC1CCCC1)c1ccc2c(c1)N(Cc1ccc(F)cc1)CCS2,-16,38,0,-2,-38,.,.,.,.
Cc1nc(NC(=S)NC(=O)c2ccco2)sc1C(=O)N(C)C,-2,2,5.7*,10,-2,79,0,100,0
O=[N+]([O-])c1ccc(NCc2ccccc2)nc1,-6,-3,38*,3,3,83,0,100,0
CO[C@H]1CN(C)C(=O)c2cc(NC(=O)C3CC3)ccc2OC[C@H](C)N(C(=O)C2CCCCC2)C[C@@H]1C,.,.,.,0,.,.,.,.,.
COc1cccc(N/C=C/C(=O)c2ccc(Cl)cc2)c1,-6,14,0,-8,-14,.,.,.,.
Cc1ccc(S(=O)(=O)N[C@@H]2C=C[C@@H](CC(=O)NC3CCCCC3)O[C@@H]2CO)cc1,.,.,.,1,.,.,.,.,.
Cc1ccc(-n2c(=O)[nH]c3c(C(N)=O)nc(-c4ccc(C)o4)nc32)cc1,.,5,0,.,-5,99,0,93,0
Cc1ccccc1S(=O)(=O)NCC[C@H]1CC[C@H](NC(=O)Nc2cccc(Cl)c2)[C@H](CO)O1,.,.,.,0,.,.,.,.,.
CC1Cc2ccccc2N1CC(=O)Nc1ccc2c(c1)OCO2 (configuration not stated),-7,16,12*,.,-16,134,1,104,1
O=C1/C(=C\c2cccc(O)c2)SC(=S)N1Cc1ccccc1,-20,-8,1,-4,8,.,.,.,.
SMILES,CaV13 ICDI inh,SR-BI HDL uptake,Efflux pump mplx,FN deposition inh,SR-BI DiI-HDL act,Cmpd fluor yeast,Mdr1 pump inh,CaCdr2 efflux inh,CaCdr1 efflux inh
CCC(=O)Nc1ccc2c(c1)C(=O)N(C)C[C@H](OC)[C@H](C)CN(C(=O)CN1CCOCC1)[C@@H](C)CO2,.,.,.,0,.,.,.,.,.
CC(Oc1ccc(Br)cc1)C(=O)Nc1nnc(C2CC2)s1 (configuration not stated),-2,-6,0,-9,6,99,0,109,0
C[C@@H]1CN([C@H](C)CO)C(=O)c2c(c3ccccc3n2C)-c2ccccc2CO[C@H]1CN(C)Cc1cccnc1,.,.,.,13,.,.,.,.,.
Cc1cc(C)c(N(C(=O)CN2C(=O)c3ccccc3S2(=O)=O)C(C(=O)NCC2CCCO2)c2ccc(F)cc2)c(C)c1 (configuration not stated),-7,-15,22*,.,15,113,0,112,0
O=C(COc1ccc(Cl)cc1Cl)NN1C(=O)C2C3C=CC([C@@H]2C1=O)C31CC1 (some centres not stated),3,-8,0,9,8,.,.,.,.
O=C(O)Cc1ccc(NC(=O)c2ccc(NC(=O)c3ccco3)cc2)cc1,-8,58,11*,.,-58,107,0,100,0
CCOC(=O)C1(Cc2ccc(OC)cc2)CCN(C(=O)c2cc3ccccc3[nH]2)CC1,-5,3,0.5*,9,-3,92,0,110,0
COc1ccc(OC)c(Nc2nc(-c3sc(N)nc3C)cs2)c1,-5,52,0,-6,-52,.,.,.,.
CCc1ccc(N=C2NC(=O)/C(=C/c3cc(OC)c(O)c(OC)c3)S2)cc1,-111,33,0.5*,5,-33,126,0,101,0
CC(C)(C)S(=O)(=O)c1ccsc1C(=O)O,-5,-13,14*,-7,13,98,0,109,0
